In the library only some 3.1% were active in any assay of this set; here they are far more common.
HSF1 inh – HSF1 inhibition; NIH3T3-HGL HSE-luciferase, MG132-induced, luminescence 8 h; stronger effect = lower value; activity change, negative = inhibition, % at 7.5 µM (by protocol); 0.77% of 300,000 active;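 active = more than half of replicate wells show activity change below -50%, luminescence cut by over half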;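 note: luciferase reports HSF-1 transcriptional activity via heat shock element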
Hsp70 act – switches on Hsp70 transcription; HeLa Hsp70 promoter luciferase reporter, luminescence; scaled: vehicle 0, proteasome-inhibitor control 100%; activation, % at 10 µM; 0.04% of 200,000 active;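 active = activation above the mean across all tested compounds plus 3 SD, cutoff set per campaign, cut at about 5.5% in these data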
Tb hexokinase – T. brucei hexokinase 1 inhibition | recombinant TbHK1, G6PDH-coupled NADH A340 | inhibition, % at 10 µM | 0.11% of 220,000 active | AID 1430;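 active = inhibition of 50% or more in the single-dose primary screen; inactive = inhibition below 50%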
HSF-1 act – increases HSF-1 driven luciferase reporter signal | NIH3T3-HGL HSF-1 luciferase reporter, MG132, 8 h; 100% = twice DMSO control signal | 1.7% of 300,000 active | activation, % at 9 µM;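 active = mean replicate activation of at least 50% with a set share of replicates each reaching 50%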
HSP90 refold inh – HSP90 refolding inhibition in rabbit reticulocyte lysate; luciferase refolding luminescence, 3 h; inhibition, % at 5.6 µM; 0.91% of 290,000 active; AID 1789;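 active = inhibition above the screen-wide mean plus 3 SD, computed separately per campaign, cut at about 16% in these data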;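 note: inhibitors lower the luminescence because luciferase stays unfolded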
HKDC1 inhibitor – HKDC1 (human) hexokinase inhibition; 0.16% of 340,000 active; AID 493160; Q2TB90; inhibition, % at 20 µM; recombinant HKDC1, G6PDH/diaphorase resazurin coupled fluorescence;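 active = inhibition above about 35% when tested at 20 µM, limit read from the data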
Target sequence (Q2TB90 whole entry, looked up): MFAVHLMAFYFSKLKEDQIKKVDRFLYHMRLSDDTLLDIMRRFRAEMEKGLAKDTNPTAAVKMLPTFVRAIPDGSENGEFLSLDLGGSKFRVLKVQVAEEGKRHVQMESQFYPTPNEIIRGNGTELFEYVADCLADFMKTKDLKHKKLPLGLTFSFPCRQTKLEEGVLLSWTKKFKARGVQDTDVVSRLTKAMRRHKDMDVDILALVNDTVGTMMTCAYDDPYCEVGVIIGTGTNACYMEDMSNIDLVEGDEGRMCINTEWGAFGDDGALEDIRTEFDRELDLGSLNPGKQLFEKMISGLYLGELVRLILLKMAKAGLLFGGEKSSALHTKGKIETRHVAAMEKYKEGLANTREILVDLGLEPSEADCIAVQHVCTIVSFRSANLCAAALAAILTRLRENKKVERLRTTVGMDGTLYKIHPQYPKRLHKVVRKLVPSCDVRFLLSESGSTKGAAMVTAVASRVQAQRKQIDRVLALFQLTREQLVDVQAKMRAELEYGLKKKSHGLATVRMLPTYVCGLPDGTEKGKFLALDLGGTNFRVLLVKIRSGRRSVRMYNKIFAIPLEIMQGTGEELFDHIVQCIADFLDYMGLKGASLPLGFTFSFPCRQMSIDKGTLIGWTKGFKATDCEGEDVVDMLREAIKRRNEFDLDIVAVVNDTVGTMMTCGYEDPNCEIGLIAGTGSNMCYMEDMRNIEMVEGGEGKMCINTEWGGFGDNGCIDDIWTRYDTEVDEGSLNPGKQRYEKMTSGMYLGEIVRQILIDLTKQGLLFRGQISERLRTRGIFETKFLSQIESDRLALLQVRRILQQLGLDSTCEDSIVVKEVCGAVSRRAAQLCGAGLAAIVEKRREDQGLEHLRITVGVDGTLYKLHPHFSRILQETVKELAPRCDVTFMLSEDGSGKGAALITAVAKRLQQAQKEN
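Assay system – recombinant HKDC1 (HK5) hexokinase enzyme, produced in-house · Input – HKDC1 at 5 µg/mL · Reagent – glucose plus 1 mM ATP as hexokinase substrates · Timing – 90 min reaction incubation at room temperature, dark · Measured by – G6PDH/diaphorase-coupled fluorescence, 1 mM NADP, 100 µM resazurin, 525/613 nm · Benchmarks – DMSO-enzyme wells negative, buffer-substituted wells positive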
Numbers stand for hits.

For CCCn1c(SCC(=O)N(C)CC(=O)Nc2ccc(C)cc2)n[nH]c1=O the results were HKDC1 inhibitor inactive.
Screening Oc1ccc(/C=N/Nc2cccc3cccnc23)c(O)c1 returned HSF1 inh inactive, Hsp70 act inactive, Tb hexokinase inactive, HSF-1 act 85, HSP90 refold inh inactive and HKDC1 inhibitor inactive.
Screening Cc1ccc(N(C(=O)c2csnn2)C(C(=O)NC2CCCC2)c2ccncc2)c(C)c1 (configuration not stated) returned HSF1 inh inactive, HSF-1 act 61, HSP90 refold inh inactive and HKDC1 inhibitor inactive.
For C/C(=N\Nc1nc2ccccc2[nH]1)c1cc2ccccc2o1 the results were HSF1 inh inactive, Hsp70 act inactive, Tb hexokinase inactive, HSF-1 act inactive, HSP90 refold inh inactive and HKDC1 inhibitor inactive.
For Cn1c(N)c(C(=O)COC(=O)c2cc(S(=O)(=O)NCc3ccccc3)ccc2O)c(=O)n(C)c1=O the results were HKDC1 inhibitor inactive.
COc1ccc(C)cc1NC(=O)C(=O)NNC(=O)COc1ccc(Cl)cc1 was read as HSF1 inh -85.1, Hsp70 act inactive, Tb hexokinase inactive, HSF-1 act inactive, HSP90 refold inh inactive and HKDC1 inhibitor inactive.
Cc1ccccc1-c1cccc([C@@H]2C[C@H]3C(CN2)CON3C)c1 (some centres not stated) was read as HKDC1 inhibitor inactive.
CC(C)CCC1(C)NC(=O)N(CC(=O)c2ccc[nH]2)C1=O (configuration not stated) was read as HSF1 inh inactive, HSF-1 act inactive and HKDC1 inhibitor inactive.
For Cc1[nH]n(-c2ccccc2)c(=O)c1N=Nc1ccccc1 the results were HSF1 inh inactive, Hsp70 act inactive, Tb hexokinase inactive, HSF-1 act inactive, HSP90 refold inh inactive and HKDC1 inhibitor inactive.
`CC(=O)NC(=S)Nc1ccc(NC(=O)COc2ccc(Cl)cc2)cc1` gave HSF1 inh inactive, Hsp70 act inactive, Tb hexokinase inactive, HSF-1 act 64.4, HSP90 refold inh inactive and HKDC1 inhibitor inactive.
`COc1cc2c(cc1OC)CN(c1ccc(C(F)(F)F)cn1)CC2` gave HSF1 inh inactive, HSF-1 act 102, HSP90 refold inh inactive and HKDC1 inhibitor inactive.
`COC(=O)C1=C(C)NC2=C(C(=O)CC(C)(C)C2)C1c1cn(Cc2ccc(Br)cc2)nc1-c1ccccc1` (configuration not stated) gave HSF1 inh inactive, Hsp70 act inactive, Tb hexokinase inactive, HSF-1 act 74, HSP90 refold inh inactive and HKDC1 inhibitor inactive.
`COc1cc(C(=O)c2c(C)c(CCC#N)n3ccccc23)cc(OC)c1OC` gave HSF1 inh inactive, Hsp70 act inactive, Tb hexokinase inactive, HSF-1 act inactive, HSP90 refold inh inactive and HKDC1 inhibitor inactive.
Screening COc1ccc(OCC(=O)NNC(=O)C(=O)Nc2cc(OC)ccc2OC)cc1 returned HSF1 inh inactive, HSF-1 act inactive, HSP90 refold inh inactive and HKDC1 inhibitor inactive.
Cc1ccccc1-n1c(=O)cc(N2CCc3ccccc32)[nH]c1=O was read as HSF1 inh -79, Hsp70 act inactive, Tb hexokinase inactive, HSF-1 act inactive, HSP90 refold inh inactive and HKDC1 inhibitor inactive.
`CCN(c1ccccc1)c1nc(=O)c2cccnc2s1` gave HSF1 inh inactive, Hsp70 act inactive, Tb hexokinase inactive, HSF-1 act inactive, HSP90 refold inh inactive and HKDC1 inhibitor inactive.
Screening CC(C)CN(C(=O)COC(=O)c1ccc2c(c1)OCO2)c1c(N)n(Cc2ccccc2)c(=O)[nH]c1=O returned HSF1 inh inactive, HSF-1 act inactive and HKDC1 inhibitor inactive.
For O=S(=O)(N1CCCCC1)n1nnc2ccccc21 the results were HSF1 inh -53, Hsp70 act inactive, Tb hexokinase inactive, HSF-1 act inactive, HSP90 refold inh inactive and HKDC1 inhibitor inactive.
`C(=N\Nc1nc2ccccc2[nH]1)/c1ccncc1` gave HSF1 inh inactive, Hsp70 act inactive, Tb hexokinase inactive, HSF-1 act inactive, HSP90 refold inh inactive and HKDC1 inhibitor inactive.
`CCOc1c(C)cc(S(=O)(=O)NCc2cccnc2)c(C)c1C` gave HSF1 inh -56, HSF-1 act inactive, HSP90 refold inh inactive and HKDC1 inhibitor inactive.
Screening COc1ccccc1NS(=O)(=O)c1ccc(C)c(C(=O)N2CCN(c3ccc(O)cc3)CC2)c1 returned HSF1 inh inactive, HSF-1 act inactive and HKDC1 inhibitor inactive.
O=S(=O)(N1CCCCC1)N1CCN(c2ccc(F)cc2)CC1 was read as HSF1 inh -70.7, Hsp70 act inactive, Tb hexokinase inactive, HSF-1 act inactive, HSP90 refold inh inactive and HKDC1 inhibitor inactive.
For O=C(NN=C1CCCCCCCCCCC1)c1ccccc1F the results were HSF1 inh -55, Hsp70 act inactive, Tb hexokinase inactive, HSF-1 act inactive, HSP90 refold inh inactive and HKDC1 inhibitor inactive.
Clc1ccc(Cn2nc(-c3ccccc3)nc2-c2ccccc2)cc1 was read as HSF1 inh inactive, Hsp70 act inactive, Tb hexokinase inactive, HSF-1 act 53.5, HSP90 refold inh inactive and HKDC1 inhibitor inactive.
For COc1ccc(CN2C(=O)c3cccnc3C2Nc2cc(Cl)ccc2OC)cc1 (configuration not stated) the results were HSF1 inh inactive, Hsp70 act inactive, Tb hexokinase inactive, HSF-1 act inactive, HSP90 refold inh inactive and HKDC1 inhibitor 52.
For CCCCOc1ccc(CSc2ncn[nH]2)cc1 the results were HSF1 inh inactive, Hsp70 act inactive, Tb hexokinase inactive, HSF-1 act 86, HSP90 refold inh inactive and HKDC1 inhibitor inactive.
O=S(=O)(c1ccc2c(c1)C(=NO)c1cc(S(=O)(=O)N3CCCCC3)ccc1-2)N1CCCCC1 was read as HSF1 inh -94.3, Hsp70 act inactive, Tb hexokinase inactive, HSF-1 act inactive, HSP90 refold inh inactive and HKDC1 inhibitor inactive.
For COc1cc(/C=N/N=C(N)N)ccc1OCc1ccccc1Cl the results were HSF1 inh inactive, Hsp70 act inactive, Tb hexokinase inactive, HSF-1 act 55, HSP90 refold inh inactive and HKDC1 inhibitor inactive.
COc1ccc(/C(O)=C2/C(=O)C(=O)N(CCN3CCNCC3)C2c2cccc([N+](=O)[O-])c2)cc1 (configuration not stated) was read as HSF1 inh inactive, HSF-1 act inactive, HSP90 refold inh inactive and HKDC1 inhibitor inactive.
Screening Cc1ccccc1CS(=O)(=O)c1ncc(Cl)c(C(=O)Nc2ccc(F)cc2)n1 returned HSF1 inh inactive, HSF-1 act inactive, HSP90 refold inh inactive and HKDC1 inhibitor inactive.
Screening O=C(Nc1ccc2[nH]ncc2c1)c1ccccc1Br returned HSF1 inh inactive, HSF-1 act inactive, HSP90 refold inh inactive and HKDC1 inhibitor inactive.
